According to ChEMBL document CHEMBL1145792, “Structure-activity relationships for 4-nitrobenzyl carbamates of 5-aminobenz[e]indoline minor groove alkylating agents as prodrugs for GDEPT in conjunction with E. coli nitroreductase” (J Med Chem, 2003):

Legend:
[1] = system: Mammary carcinoma cell line; assay: Cytotoxicity in non-NTR-expressing mouse mammary carcinoma cell line (EMT6).; format: functional, cell-based
WiDr [2] = assay: Ratio of cytotoxicity in a non-NTR-expressing WiDr compared to that in NTR-expressing WiDr.; format: functional, Homo sapiens
How it was run: (§1)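 Parental and stably NTR-transfected partner lines (V79puro/V79-NTRpuro, EMT6/EMT6-NTRpuro, WiDr/WiDr-NTRneo, SKOV3/SKOV-NTRneo) tested in parallel. Aerobic sulforhodamine B growth inhibition after an 18 h exposure, read 4–5 days later. Ratio is the NTR-ve IC50 over the NTR+ve IC50, calculated within each experiment.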

V79 [3] = assay: Ratio of cytotoxicity activity in a non-NTR-expressing V79 compared to that in NTR-expressing V79.; format: functional; how it was run: as §1
Ovarian cancer cell line [4] = assay: Cytotoxicity in non-NTR-expressing human ovarian carcinoma cell line (SKOV).; format: functional, cell-based
Ovarian cancer cell line [5] = assay: Ratio of cytotoxicity in a non-NTR-expressing SKOV compared to that in NTR-expressing SKOV.; format: functional, Homo sapiens; how it was run: as §1
[6] = system: Mammary carcinoma cell line; assay: Ratio of cytotoxicity in non-NTR-expressing EMT6 compared to that in NTR-expressing EMT6.; format: functional, Mus musculus; how it was run: as §1
[7] = Partition coefficient (logP); format: physicochemical; settings: octanol/water
How it was run: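 logP was calculated with prediction software, not measured.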

V79 [8] = assay: Cytotoxicity in non-NTR-expressing Chinese hamster fibroblast (V79).; format: functional, cell-based; settings: Cricetulus griseus
WiDr [9] = assay: Cytotoxicity in non-NTR-expressing human colon carcinoma cell line (WiDr).; format: functional, cell-based
[10] = LogD value was determined; format: physicochemical; settings: octanol/water

Compound	IC50 [1]	Ratio (WiDr [2])	Ratio (V79 [3])	IC50 (Ovarian cancer cell line [4])	Ratio (Ovarian cancer cell line [5])	Ratio [6]	logP ([7]; read-out: logP)	IC50 (V79 [8])	IC50 (WiDr [9])	logD [10]	logP [7]
NC(=O)c1cc(N(CCBr)CCBr)c([N+](=O)[O-])cc1[N+](=O)[O-]	54000 nM	174	302	58000 nM	211	1380	2.68	–	–	–	–
CNc1cc2c(c3ccccc13)C(CCl)CN2C(=O)c1cc2cc(OC)c(OC)c(OC)c2[nH]1 (stereo not drawn)	0.11 nM	1.1	1.2	0.2 nM	0.7	0.74	2.87	0.08 nM	0.2 nM	–	–
COc1cc2cc(C(=O)N3CC(CCl)c4c3cc(NC(=O)OCc3ccc([N+](=O)[O-])cc3OCCCO)c3ccccc43)[nH]c2c(OC)c1OC (stereo not drawn)	47 nM	91	11	145 nM	58	91	4.57	48 nM	191 nM	–	–
COc1cc2cc(C(=O)N3CC(CCl)c4c3cc(NC(=O)OC(C)c3ccc([N+](=O)[O-])cc3)c3ccccc43)[nH]c2c(OC)c1OC (stereo not drawn)	79 nM	6.6	1.67	158 nM	5.65	11	4.9	62 nM	154 nM	–	–
CN(C)CCOc1ccc2[nH]c(C(=O)N3CC(CCl)c4c3cc(NC(=O)OCc3ccc([N+](=O)[O-])cc3)c3ccccc43)cc2c1 (stereo not drawn)	208 nM	20	4.3	770 nM	41	31	4.94	157 nM	403 nM	3.24	–
COc1cc2cc(C(=O)N3CC(CCl)c4c3cc(N(C)C(=O)OCc3ccc([N+](=O)[O-])cc3)c3ccccc43)[nH]c2c(OC)c1OC (stereo not drawn)	48 nM	15	8.4	152 nM	10	27	3.98	48 nM	101 nM	–	–
COc1cc2cc(C(=O)N3CC(CCl)c4c3cc(NC(=O)OCc3ccc([N+](=O)[O-])cc3OCC(O)CO)c3ccccc43)[nH]c2c(OC)c1OC (stereo not drawn)	44 nM	25	1.75	114 nM	40	13	3.38	42 nM	129 nM	–	–
COCCOc1cc([N+](=O)[O-])ccc1COC(=O)Nc1cc2c(c3ccccc13)C(CCl)CN2C(=O)c1cc2cc(OC)c(OC)c(OC)c2[nH]1 (stereo not drawn)	33 nM	45	17	106 nM	67	78	4.47	31 nM	110 nM	–	–
CN(C)CCOc1ccc2[nH]c(C(=O)N3CC(CCl)c4c3cc(N)c3ccccc43)cc2c1 (stereo not drawn)	1.9 nM	1.9	1.2	13 nM	1.6	0.6	2.26	2.6 nM	6 nM	0.53	–
COc1cc([N+](=O)[O-])ccc1COC(=O)Nc1cc2c(c3ccccc13)C(CCl)CN2C(=O)c1cc2cc(OC)c(OC)c(OC)c2[nH]1 (stereo not drawn)	174 nM	47	6	59 nM	17	108	4.77	39 nM	141 nM	–	–
COc1cc2cc(C(=O)N3CC(CCl)c4c3cc(N)c3ccccc43)[nH]c2c(OC)c1OC (stereo not drawn)	0.37 nM	0.9	0.9	1.1 nM	0.6	2	1.87	0.33 nM	1.6 nM	–	–
COc1cc2cc(C(=O)N3CC(CCl)c4c3cc(NC(=O)OCc3ccc([N+](=O)[O-])cc3OCCO)c3ccccc43)[nH]c2c(OC)c1OC (stereo not drawn)	107 nM	148	11	224 nM	84	104	3.79	63 nM	295 nM	–	–
COc1cc2cc(C(=O)N3CC(CCl)c4c3cc(NC(=O)OCc3ccc([N+](=O)[O-])cc3OCCCN(C)C)c3ccccc43)[nH]c2c(OC)c1OC (stereo not drawn)	74 nM	3.8	1.45	189 nM	3.6	3.4	4.95	45 nM	269 nM	2.74	–
COc1cc([N+](=O)[O-])ccc1COC(=O)Nc1ccc(COC(=O)Nc2cc3c(c4ccccc24)C(CCl)CN3C(=O)c2cc3cc(OC)c(OC)c(OC)c3[nH]2)cc1 (stereo not drawn)	63 nM	1.8	1.03	223 nM	0.7	1.8	6.09	54 nM	295 nM	–	–
COc1cc2cc(C(=O)N3CC(CCl)c4c3cc(NC(=O)OCc3ccc([N+](=O)[O-])cc3OCCCN3CCOCC3)c3ccccc43)[nH]c2c(OC)c1OC (stereo not drawn)	24 nM	9	2.6	88 nM	6.5	6	4.55	20 nM	98 nM	4.06	–
COc1cc2cc(C(=O)N3CC(CCl)c4c3cc(NC(=O)OCc3ccc([N+](=O)[O-])cc3)c3ccccc43)[nH]c2c(OC)c1OC (stereo not drawn)	193 nM	33	10	62 nM	12	112	4.55	89 nM	391 nM	–	–
NC(=O)c1cc(N2CC2)c([N+](=O)[O-])cc1[N+](=O)[O-] [TRETAZICAR]	710000 nM	51.2	2090	174000 nM	317	930	–	–	–	–	1.28
